One molecule from ChEMBL document CHEMBL1155379, “Effect of 3'-end capping of aptamer with various 2',4'-bridged nucleotides: Enzymatic post-modification toward a practical use of polyclonal aptamers” (Bioorg Med Chem Lett, 2010) can be followed below.

The nature of data set [1]: Chemical stability in presence of snake venom phosphodiesterase 1 assessed as oligonucleotide degradation after 120 mins by PAGE. It counts as physicochemical. To be noted: 2 h.
Data set [2] is described as follows: Chemical stability in presence of 80% (v/v) human serum assessed as intact compound remaining after 8 hrs by PAGE. Format: physicochemical. To be noted: read-out: Stability. Put shortly: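 Aptamer incubated in 80% v/v human serum at 37 °C for 8 h; intact full-length aptamer remaining quantified.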
In a further data set the target is Prothrombin (Homo sapiens, UniProt P00734). As to the kind of experiment: Binding affinity to human thrombin after 30 mins by non-equilibrium capillary electrophoresis. Put shortly:
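Capillary electrophoresis of aptamer–thrombin mixtures: aptamer 1 nM with thrombin 4 nM in 20 mM Tris-HCl (1 mM MgCl2) pH 7.4 sample buffer; running buffer 100 mM sodium borate pH 8.35; separation +12 kV, injection 0.5 psi × 7.8 s. Kd derived from binding saturation curves over varied thrombin concentrations.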

pKd: −log10 of the molar value.

What is called pKd is the Kd on a negative log10 scale, so that one unit is a factor of ten. Read a high pKd as a small Kd. Consider `C=C1NC(=O)C(C)=CN1[C@H]1C[C@H](OP(=O)(O)OC[C@H]2O[C@@H](n3cnc4c(=O)[nH]c(N)nc43)[C@H](O)[C@@H]2OP(=O)(O)OC[C@H]2O[C@@H](n3cnc4c(N)ncnc43)[C@H](O)[C@@H]2OP(=O)(O)OC[C@H]2O[C@@H](n3ccc(N)nc3=O)[C@H](O)[C@@H]2OP(=O)(O)OC[C@H]2O[C@@H](n3cc(C)c(=O)[nH]c3=O)C[C@@H]2OP(=O)(O)OC[C@]23O[C@@H](n4cc(C)c(=O)[nH]c4=O)[C@H](OCOC2c2ccccc2)[C@@H]3O)[C@@H](COP(=O)(O)O[C@H]2[C@@H](O)[C@H](n3cnc4c(=O)[nH]c(N)nc43)O[C@@H]2COP(=O)(O)O[C@H]2[C@@H](O)[C@H](n3cnc4c(=O)[nH]c(N)nc43)O[C@@H]2COP(=O)(O)O[C@H]2[C@@H](O)[C@H](n3cnc4c(=O)[nH]c(N)nc43)O[C@@H]2COP(=O)(O)O[C@H]2[C@@H](O)[C@H](n3cnc4c(=O)[nH]c(N)nc43)O[C@@H]2COP(=O)(O)O[C@H]2C[C@H](n3cc(C)c(=O)[nH]c3=O)O[C@@H]2COP(=O)(O)O[C@H]2C[C@H](n3cc(C)c(=O)[nH]c3=O)O[C@@H]2COP(=O)(O)O[C@H]2[C@@H](O)[C@H](n3cnc4c(=O)[nH]c(N)nc43)O[C@@H]2COP(=O)(O)O[C@H]2[C@@H](O)[C@H](n3cnc4c(=O)[nH]c(N)nc43)O[C@@H]2COP(=O)(O)O[C@H]2[C@@H](O)[C@H](n3cnc4c(N)ncnc43)O[C@@H]2COP(=O)(O)O[C@H]2[C@@H](O)[C@H](n3ccc(N)nc3=O)O[C@@H]2COP(=O)(O)O[C@H]2[C@@H](O)[C@H](n3cnc4c(=O)[nH]c(N)nc43)O[C@@H]2COP(=O)(O)O[C@H]2[C@@H](O)[C@H](n3cnc4c(=O)[nH]c(N)nc43)O[C@@H]2COP(=O)(O)O[C@H]2[C@@H](O)[C@H](n3cnc4c(=O)[nH]c(N)nc43)O[C@@H]2COP(=O)(O)O[C@H]2[C@@H](O)[C@H](n3cnc4c(N)ncnc43)O[C@@H]2COP(=O)(O)O[C@H]2C[C@H](n3cc(C)c(=O)[nH]c3=O)O[C@@H]2COP(=O)(O)O[C@H]2[C@@H](O)[C@H](n3cnc4c(=O)[nH]c(N)nc43)O[C@@H]2COP(=O)(O)O[C@H]2[C@@H](O)[C@H](n3cnc4c(=O)[nH]c(N)nc43)O[C@@H]2COP(=O)(O)O[C@H]2C[C@H](n3cc(C)c(=O)[nH]c3=O)O[C@@H]2COP(=O)(O)O[C@H]2[C@@H](O)[C@H](n3cnc4c(=O)[nH]c(N)nc43)O[C@@H]2COP(=O)(O)O[C@H]2[C@@H](O)[C@H](n3ccc(N)nc3=O)O[C@@H]2COP(=O)(O)O[C@H]2[C@@H](O)[C@H](n3ccc(N)nc3=O)O[C@@H]2COP(=O)(O)O[C@H]2C[C@H](n3cc(C)c(=O)[nH]c3=O)O[C@@H]2COP(=O)(O)O[C@H]2[C@@H](O)[C@H](n3cnc4c(=O)[nH]c(N)nc43)O[C@@H]2COP(=O)(O)O[C@H]2[C@@H](O)[C@H](n3cnc4c(N)ncnc43)O[C@@H]2COc2ccc3c(c2)Oc2cc(O)ccc2C32OC(=O)c3ccccc32)O1` (stereo partly drawn), for which the Stability result in data set [1] was “Stable”. Also, the remaining at 8 h in data set [2] stood at 20%. The molecule also showed a pKd at Prothrombin of 9.55.
